# Where “and” joins values, the source holds several entries; their conditions need not be identical. Equal entries are not always repeated.
# Experiments:
# Cavia porcellus [1] = species on record: Cavia porcellus; test: Effect on contractile force of spontaneously beating atria from reserpine treated guinea pigs at the concentration of 5x 10 e-5 M (negative ionotropic effect); format: functional
# Cavia porcellus [2] = species on record: Cavia porcellus; test: Effect on inotropic response to 10 e-4 8-phenyltheophylline in electrically driven left atrium from reserpine-treated guinea pigs at 10 e-4 M; format: functional, Cardiac atrium
# In short: (§1)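 Paced left atrium (1.5 Hz, 0.5 g load) from reserpine-pretreated guinea pigs. Test agent (10^-4 or 5×10^-5 M) added to perfusion 10 min before cumulative 8-phenyltheophylline (10^-6–10^-4 M). Developed tension as % increase over control. Mean ± SEM of four assays from four experiments; Student's t test against atria without the test agent.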
# Cavia porcellus [3] = species on record: Cavia porcellus; test: Effect on contractile force of spontaneously beating atria from reserpine treated guinea pigs at the concentration of 10 e-3 M (negative ionotropic effect); format: functional
# Cavia porcellus [4] = species on record: Cavia porcellus; test: Effect on inotropic response to 3 x 10 e-6 8-phenyltheophylline in electrically driven left atrium from reserpine-treated guinea pigs; format: functional, Cardiac atrium; in short: as §1
# Cavia porcellus [5] = species on record: Cavia porcellus; test: Effect on inotropic response to 10 e-6 8-phenyltheophylline in electrically driven left atrium from reserpine-treated guinea pigs at 10 e-4 M; format: functional, Cardiac atrium; in short: as §1
# Cavia porcellus [6] = species on record: Cavia porcellus; test: Effect on inotropic response to 10 e-5 8-phenyltheophylline in electrically driven left atrium from reserpine-treated guinea pigs; format: functional, Cardiac atrium; in short: as §1
# Cavia porcellus [7] = species on record: Cavia porcellus; test: Effect on contractile force of spontaneously beating atria from reserpine treated guinea pigs at the concentration of 2 x 10 e-3 M (negative ionotropic effect); format: functional
# Cavia porcellus [8] = species on record: Cavia porcellus; test: Effect on contractile force of spontaneously beating atria from reserpine treated guinea pigs at the concentration of 10 e-5 M (negative ionotropic effect); format: functional
# Cavia porcellus [9] = species on record: Cavia porcellus; test: Effect on inotropic response to 10 e-4 8-phenyltheophylline in electrically driven left atrium from reserpine-treated guinea pigs; format: functional, Cardiac atrium; in short: as §1
# Cavia porcellus [10] = species on record: Cavia porcellus; test: Effect on inotropic response to 3 x 10 e-6 8-phenyltheophylline in electrically driven left atrium from reserpine-treated guinea pigs at 5 x 10 e-5 M; format: functional, Cardiac atrium; in short: as §1
# Cavia porcellus [11] = species on record: Cavia porcellus; test: Effect on frequency rate of spontaneously beating atria from reserpine treated guinea pigs at the concentration of 2 x 10 e-3 M (negative chronotropic ionotropic effect); format: functional
# Cavia porcellus [12] = species on record: Cavia porcellus; test: Effect on inotropic response to 10 e-6 8-phenyltheophylline in electrically driven left atrium from reserpine-treated guinea pigs; format: functional, Cardiac atrium; in short: as §1
# Cavia porcellus [13] = species on record: Cavia porcellus; test: Effect on inotropic response to 3 x 10 e-6 8-phenyltheophylline in electrically driven left atrium from reserpine-treated guinea pigs at 10 e-4 M; format: functional, Cardiac atrium; in short: as §1
# Cavia porcellus [14] = species on record: Cavia porcellus; test: Effect on inotropic response to 10 e-6 8-phenyltheophylline in electrically driven left atrium from reserpine-treated guinea pigs at 5 x 10 e-5 M; format: functional, Cardiac atrium; in short: as §1
# Cavia porcellus [15] = species on record: Cavia porcellus; test: Effect on inotropic response to 3x 10 e-5 8-phenyltheophylline in electrically driven left atrium from reserpine-treated guinea pigs at 5 x 10 e-5 M; format: functional, Cardiac atrium; in short: as §1
# Cavia porcellus [16] = species on record: Cavia porcellus; test: Effect on contractile force of spontaneously beating atria from reserpine treated guinea pigs at the concentration of 10 e-4 M (negative ionotropic effect); format: functional
# Cavia porcellus [17] = species on record: Cavia porcellus; test: Effect on inotropic response to 3 x 10 e-5 8-phenyltheophylline in electrically driven left atrium from reserpine-treated guinea pigs; format: functional, Cardiac atrium; in short: as §1
# Cavia porcellus [18] = species on record: Cavia porcellus; test: Effect on contractile force of spontaneously beating atria from reserpine treated guinea pigs at the concentration of 5x 10 e-4 M (negative ionotropic effect); format: functional
# Cavia porcellus [19] = species on record: Cavia porcellus; test: Effect on frequency rate of spontaneously beating atria from reserpine treated guinea pigs at the concentration of 5 x 10 e-4 M (negative chronotropic ionotropic effect); format: functional
# [20] = Logarithm of the sum of contributions of each atom to the total lipophilicity of the molecule; format: physicochemical; conditions: octanol/water
# Cavia porcellus [21] = species on record: Cavia porcellus; test: Effect on frequency rate of spontaneously beating atria from reserpine treated guinea pigs at the concentration of 10 e-4 M (negative chronotropic ionotropic effect); format: functional
# Cavia porcellus [22] = species on record: Cavia porcellus; test: Effect on inotropic response to 10 e-5 8-phenyltheophylline in electrically driven left atrium from reserpine-treated guinea pigs at 5 x 10 e-5 M; format: functional, Cardiac atrium; in short: as §1
# Cavia porcellus [23] = species on record: Cavia porcellus; test: Effect on inotropic response to 3 x 10 e-5 8-phenyltheophylline in electrically driven left atrium from reserpine-treated guinea pigs at 10 e-4 M; format: functional, Cardiac atrium; in short: as §1
# Cavia porcellus [24] = species on record: Cavia porcellus; test: Effect on frequency rate of spontaneously beating atria from reserpine treated guinea pigs at the concentration of 5 x 10 e-5 M (negative chronotropic ionotropic effect)
# Cavia porcellus [25] = species on record: Cavia porcellus; test: Effect on inotropic response to 10 e-4 8-phenyltheophylline in electrically driven left atrium from reserpine-treated guinea pigs at 5 x 10 e-5 M; format: functional, Cardiac atrium; in short: as §1
# Cavia porcellus [26] = species on record: Cavia porcellus; test: Effect on frequency rate of spontaneously beating atria from reserpine treated guinea pigs at the concentration of 10 e-3 M (negative chronotropic ionotropic effect); format: functional
# Cavia porcellus [27] = species on record: Cavia porcellus; test: Effect on inotropic response to 10 e-5 8-phenyltheophylline in electrically driven left atrium from reserpine-treated guinea pigs at 10 e-4 M; format: functional, Cardiac atrium; in short: as §1
compound,measurement,setting,value
O=C(c1ccccc1)c1ccc(O)nc1-c1ccccc1,Increase,Cavia porcellus [1],-7.3%
same,Increase,Cavia porcellus [2],27.05%
same,Increase,Cavia porcellus [3],-43.71%
same,Increase,Cavia porcellus [4],7.33%
same,Increase,Cavia porcellus [5],4.56%
same,Increase,Cavia porcellus [6],11.19%
same,Increase,Cavia porcellus [7],-46.27%
same,Increase,Cavia porcellus [8],-2.67%
same,Increase,Cavia porcellus [9],20.81%
same,Increase,Cavia porcellus [10],8.13%
same,Increase,Cavia porcellus [11],-40.57%
same,Increase,Cavia porcellus [12],4.27%
same,Increase,Cavia porcellus [13],11.38%
same,Increase,Cavia porcellus [14],5.7%
same,Increase,Cavia porcellus [15],17.41%
same,Increase,Cavia porcellus [16],-24.76%
same,Increase,Cavia porcellus [17],14.72%
same,Increase,Cavia porcellus [18],-38.32%
same,Increase,Cavia porcellus [19],-24.37%
same,logP,[20],3.82
same,Increase,Cavia porcellus [21],-14.92%
same,Increase,Cavia porcellus [22],14.44%
same,Increase,Cavia porcellus [23],20.17%
same,Increase,Cavia porcellus [24],-4.26% and -9.3%
same,Increase,Cavia porcellus [25],25.91%
same,Increase,Cavia porcellus [26],-32.89%
same,Increase,Cavia porcellus [27],18.78%
